According to ChEMBL document CHEMBL5104181, “Development of Hydrogen Sulfide-Releasing Carbonic Anhydrases IX- and XII-Selective Inhibitors with Enhanced Antihyperalgesic Action in a Rat Model of Arthritis” (J Med Chem, 2022):
Calls of active or inactive are those of the source. The calls are words filed in the database; no cut-off is given here.

Assays:
Carbonic anhydrase 12 = Carbonic anhydrase 12 (Homo sapiens, UniProt O43570); test: Inhibition of recombinant human CA12 pre-incubated for 15 mins by phenol red dye based stopped flow CO2 hydration assay
Carbonic anhydrase 2 = Carbonic anhydrase 2 (Homo sapiens, UniProt P00918); test: Inhibition of recombinant human CA2 pre-incubated for 15 mins by phenol red dye based stopped flow CO2 hydration assay
Carbonic anhydrase 1 = Carbonic anhydrase 1 (Homo sapiens, UniProt P00915); test: Inhibition of recombinant human CA1 pre-incubated for 15 mins by phenol red dye based stopped flow CO2 hydration assay
Carbonic anhydrase 9 = Carbonic anhydrase 9 (Homo sapiens, UniProt Q16790); test: Inhibition of recombinant human CA9 pre-incubated for 15 mins by phenol red dye based stopped flow CO2 hydration assay
Carbonic anhydrase 4 = Carbonic anhydrase 4 (Homo sapiens, UniProt P22748); test: Inhibition of recombinant human CA4 pre-incubated for 15 mins by phenol red dye based stopped flow CO2 hydration assay
Liver [1] = test: Induction of H2S release in rat liver microsomes assessed as half life of H2S release at 150 uM incubated for 90 mins by methylene blue based UV-Vis spectrophotometer analysis; type: functional; conditions: Homogenate, in the assay text read “rat liver homogenate” for “rat liver microsomes”
Method in brief: (§1)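 Rat liver homogenized 1/20 w/v in ice-cold 50 mM potassium phosphate pH 7.4, diluted further 1:10; compound 150 μM final (30 mM DMSO stock) in airtight vials at 37 °C, 0–90 min. H2S trapped with zinc acetate, proteins precipitated with TCA, then N,N-dimethyl-p-phenylenediamine/FeCl3; methylene blue A667 after 30 min at 25 °C; Na2S calibration 1–250 μM; compound-free baseline; triplicate.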

[2] = Toxicity in Sprague-Dawley rat model of complete freund's adjuvant-induced arthritis assessed as effect on autonomical parameters at 30 mg/kg, po measured for 24 hrs by Irwin test; type: organism-based; conditions: in vivo
Method in brief: (§2)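 Single oral 30 mg/kg dose (1% CMC suspension) in CFA-arthritic Sprague Dawley rats; animals observed 24 h. Irwin screen in individual transparent cage scoring 26 autonomic, behavioral and neurological parameters; some signs recorded as present/absent, skin colour qualitatively, others semiquantitatively on observer scales (0 to +4, −4 to 0, or −4 to +4).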

Rattus norvegicus [3] = test: (§3) Antinociceptive activity against complete freund's adjuvant-induced arthritic Sprague-Dawley rat model assessed as increase in weight tolerated on ipsilateral paw at 10 to 30 mg/kg, po administered as single dose starting from day 14 post CFA injection and measured after 15 to 45 mins by Paw pressure test; type: functional, organism-based; conditions: dose 10-30 mg/kg, time lower 15.0 min, time upper […]
Liver [4] = test: Induction of H2S release in rat liver microsomes assessed as Cmax of H2S release at 150 uM measured after 90 mins by methylene blue based UV-Vis spectrophotometer analysis; type: functional; conditions: Homogenate, in the assay text read “rat liver homogenate” for “rat liver microsomes”; method in brief: as §1
Liver [5] = test: Induction of H2S release in rat liver microsomes at 150 uM incubated for 90 mins by methylene blue based UV-Vis spectrophotometer analysis; type: functional; conditions: Homogenate, in the assay text read “rat liver homogenate” for “rat liver microsomes”; method in brief: as §1
[6] = Toxicity in Sprague-Dawley rat model of complete freund's adjuvant-induced arthritis assessed as effect on behavioral parameters at 30 mg/kg, po measured for 24 hrs by Irwin test; type: organism-based; conditions: in vivo; method in brief: as §2
Rattus norvegicus [7] = test: as §3, with “reduction” for “increase”, “mechanical hyperalgesia induced hypersensitivity” for “weight tolerated on ipsilateral paw”, “upto 75” for “after 15 to 45”; type: functional, organism-based; conditions: dose 10-30 mg/kg
[8] = Toxicity in Sprague-Dawley rat model of complete freund's adjuvant-induced arthritis assessed as effect on neurological parameters at 30 mg/kg, po measured for 24 hrs by Irwin test; type: organism-based; conditions: in vivo; method in brief: as §2
Rattus norvegicus [9] = test: Antinociceptive activity against complete freund's adjuvant-induced arthritic Sprague-Dawley rat model assessed as reduction in spontaneous pain by measuring difference in weight tolerance on contralateral and ipsilateral paw administered orally as single dose starting from day 14 post CFA injection and measured after 30 to 45 mins by Incapacitance test; type: functional, organism-based; conditions: dose 1-30 mg/kg, route po, time lower 30.0 min, time upper […], DDE = dose-dependent effect
Method in brief: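 Sprague Dawley rats 200–250 g, CFA 50 μL intra-articular into left tibiotarsal joint on day 0 (saline controls). On day 14, single oral dose in 1% CMC (hybrids 1, 10, 30 mg/kg; single agents 13.23 or 17.71 mg/kg). Incapacitance apparatus, rats on hind paws on 65° inclined plane; Δ weight = contralateral minus ipsilateral load over time; 8 rats, two experimental sets, mean (SEM).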

Rattus norvegicus [10] = test: Antinociceptive activity against complete freund's adjuvant-induced arthritic Sprague-Dawley rat model assessed as reduction in mechanical hyperalgesia induced hypersensitivity administered orally as single dose starting from day 14 post CFA injection and measured upto 75 mins by Paw pressure test; type: functional, organism-based; conditions: dose 1-30 mg/kg, route po, DDE = dose-dependent effect

Chain of Carbonic anhydrase 4 (P22748 whole entry): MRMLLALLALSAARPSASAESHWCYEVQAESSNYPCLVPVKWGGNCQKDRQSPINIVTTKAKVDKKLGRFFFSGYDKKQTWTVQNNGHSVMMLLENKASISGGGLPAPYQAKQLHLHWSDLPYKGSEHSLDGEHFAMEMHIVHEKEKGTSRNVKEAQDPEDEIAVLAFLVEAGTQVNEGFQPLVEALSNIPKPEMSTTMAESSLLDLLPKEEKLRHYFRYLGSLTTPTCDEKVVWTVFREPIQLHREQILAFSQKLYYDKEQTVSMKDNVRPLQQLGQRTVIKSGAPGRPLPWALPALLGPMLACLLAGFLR
Chain of Carbonic anhydrase 12 (O43570 whole entry): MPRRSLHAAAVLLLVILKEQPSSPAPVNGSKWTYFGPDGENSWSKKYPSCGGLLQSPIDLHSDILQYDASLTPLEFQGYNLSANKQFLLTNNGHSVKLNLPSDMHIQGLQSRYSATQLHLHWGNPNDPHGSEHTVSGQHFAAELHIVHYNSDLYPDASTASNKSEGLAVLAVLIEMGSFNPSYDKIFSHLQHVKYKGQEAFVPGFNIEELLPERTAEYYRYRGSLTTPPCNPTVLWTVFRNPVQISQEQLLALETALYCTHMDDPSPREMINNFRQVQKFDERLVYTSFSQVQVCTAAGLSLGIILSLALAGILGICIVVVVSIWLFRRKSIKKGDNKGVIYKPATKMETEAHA
Chain of Carbonic anhydrase 1 (P00915 whole entry): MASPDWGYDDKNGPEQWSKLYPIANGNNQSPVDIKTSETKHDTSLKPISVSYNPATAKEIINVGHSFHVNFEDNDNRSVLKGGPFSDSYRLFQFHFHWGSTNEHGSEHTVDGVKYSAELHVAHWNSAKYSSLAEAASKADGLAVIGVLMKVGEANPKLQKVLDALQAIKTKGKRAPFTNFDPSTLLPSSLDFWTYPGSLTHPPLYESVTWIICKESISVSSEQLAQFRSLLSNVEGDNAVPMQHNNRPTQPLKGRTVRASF

N#CCCN(CCc1ccc(S(N)(=O)=O)cc1)C(=O)c1ccc(-c2cssc2=S)cc1
Ki (Carbonic anhydrase 12): 9.1 nM | Ki (Carbonic anhydrase 2): 60.4 nM | Ki (Carbonic anhydrase 1): 429 nM | Ki (Carbonic anhydrase 9): 28.7 nM | Ki (Carbonic anhydrase 4): 523 nM

N#Cc1ccc(CN(CCc2ccc(S(N)(=O)=O)cc2)C(=O)c2ccc(-c3cssc3=S)cc2)cc1
Ki (Carbonic anhydrase 12): 8.8 nM | Ki (Carbonic anhydrase 2): 4830 nM | Ki (Carbonic anhydrase 1): > 10000 nM | Ki (Carbonic anhydrase 9): 40.3 nM | Ki (Carbonic anhydrase 4): 46.2 nM

NS(=O)(=O)c1ccc(CCN(Cc2ccc(Cl)cc2)C(=O)c2ccc(-c3cssc3=S)cc2)cc1
Ki (Carbonic anhydrase 12): 9.8 nM | Ki (Carbonic anhydrase 2): 2970 nM | Ki (Carbonic anhydrase 1): 5510 nM | Ki (Carbonic anhydrase 9): 24 nM | Ki (Carbonic anhydrase 4): 430 nM

CSc1ccc(CN(CCc2ccc(S(N)(=O)=O)cc2)C(=O)c2ccc(-c3cssc3=S)cc2)cc1
Ki (Carbonic anhydrase 12): 8.4 nM | T1/2 (Liver [1]): 4.3 min | Ki (Carbonic anhydrase 2): 9650 nM | Activity [2]: Non-Toxic | Ki (Carbonic anhydrase 1): 7210 nM | Ki (Carbonic anhydrase 9): 46.2 nM | Activity (Rattus norvegicus [3]): Active | Ki (Carbonic anhydrase 4): 404 nM | Cmax (Liver [4]): 7.9 µM | Activity (Liver [5]): Active | Activity [6]: Non-Toxic | Activity (Rattus norvegicus [7]): Active | Activity [8]: Non-Toxic | Activity (Rattus norvegicus [9]): Dde

COc1cc([N+](=O)[O-])ccc1CN(CCc1ccc(S(N)(=O)=O)cc1)C(=O)c1ccc(-c2cssc2=S)cc1
Ki (Carbonic anhydrase 12): 7.7 nM | T1/2 (Liver [1]): 4.3 min | Ki (Carbonic anhydrase 2): 2950 nM | Activity [2]: Non-Toxic | Ki (Carbonic anhydrase 1): 6700 nM | Activity (Rattus norvegicus [10]): Dde | Ki (Carbonic anhydrase 9): 4.1 nM | Ki (Carbonic anhydrase 4): 4090 nM | Cmax (Liver [4]): 7.9 µM | Activity (Liver [5]): Active | Activity [6]: Non-Toxic | Activity [8]: Non-Toxic | Activity (Rattus norvegicus [9]): Dde

CN(C)c1ccc(CN(CCc2ccc(S(N)(=O)=O)cc2)C(=O)c2ccc(-c3cssc3=S)cc2)cc1
Ki (Carbonic anhydrase 12): 9.5 nM | Ki (Carbonic anhydrase 2): 995 nM | Ki (Carbonic anhydrase 1): 4260 nM | Ki (Carbonic anhydrase 9): 22.7 nM | Ki (Carbonic anhydrase 4): 3410 nM

NS(=O)(=O)c1ccc(CCN(Cc2ccccc2)C(=O)c2ccc(-c3cssc3=S)cc2)cc1
Ki (Carbonic anhydrase 12): 9.7 nM | Ki (Carbonic anhydrase 2): 480 nM | Ki (Carbonic anhydrase 9): 43 nM | Ki (Carbonic anhydrase 4): 4340 nM

NS(=O)(=O)c1ccc(CCN(Cc2ccc([N+](=O)[O-])cc2)C(=O)c2ccc(-c3cssc3=S)cc2)cc1
Ki (Carbonic anhydrase 12): 32.9 nM | Ki (Carbonic anhydrase 2): 919 nM | Ki (Carbonic anhydrase 1): 7450 nM | Ki (Carbonic anhydrase 9): 36.6 nM | Ki (Carbonic anhydrase 4): > 10000 nM
